Experiment [1] deals with T1, Prostaglandin G/H synthase 1 (Homo sapiens, UniProt P23219). Briefly: Inhibition of human Prostaglandin G/H synthase 1 at 10 ug/mL expressed as mean percent inhibition of control PGE-2 production. The procedure, abridged: (§1)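 Human COX-1 and COX-2 genes expressed in a baculovirus system; microsomes prepared from High Five insect cells and used as the enzyme source. Activity read as PGE2 production. Each dose run in duplicate wells within each experiment, and values given as mean percent inhibition of control PGE2.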

Experiment [2] has as its target T1, Prostaglandin G/H synthase 1. In words: Inhibition of human Prostaglandin G/H synthase 1 at 1 ug/mL expressed as mean percent inhibition of control PGE-2 production. In outline:
as §1

For experiment [3] the target is unchanged. Briefly: Inhibition of human Prostaglandin G/H synthase 1 at 0.1 ug/mL expressed as mean percent inhibition of control PGE-2 production. In outline:
as §1

T1 sequence (P23219 whole entry): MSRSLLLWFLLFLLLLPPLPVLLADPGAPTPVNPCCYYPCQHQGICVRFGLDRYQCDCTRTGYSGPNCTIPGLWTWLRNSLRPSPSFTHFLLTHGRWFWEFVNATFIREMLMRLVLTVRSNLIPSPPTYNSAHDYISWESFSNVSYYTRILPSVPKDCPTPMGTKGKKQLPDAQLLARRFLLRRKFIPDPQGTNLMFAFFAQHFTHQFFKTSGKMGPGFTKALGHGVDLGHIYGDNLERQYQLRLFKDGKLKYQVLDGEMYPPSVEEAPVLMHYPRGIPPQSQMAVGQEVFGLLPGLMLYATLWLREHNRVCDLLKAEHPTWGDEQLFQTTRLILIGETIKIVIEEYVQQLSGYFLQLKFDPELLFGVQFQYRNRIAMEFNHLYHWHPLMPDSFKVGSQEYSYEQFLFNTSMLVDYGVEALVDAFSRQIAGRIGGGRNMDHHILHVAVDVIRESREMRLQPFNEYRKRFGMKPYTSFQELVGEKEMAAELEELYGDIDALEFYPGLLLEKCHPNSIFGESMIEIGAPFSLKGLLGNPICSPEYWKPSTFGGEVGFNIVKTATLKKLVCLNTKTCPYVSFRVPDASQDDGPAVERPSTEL

Take `Cc1cnc(NC(=O)C2=C(O)c3cc(Cl)ccc3SC2C)s1` (stereo unspecified): the inhibition in experiment [1] was 30%; in experiment [2], 20%; in experiment [3], 12%.

Take `Cc1ccc2c(c1)/C(=C(\O)Nc1ccccc1)C(=O)N(C)C2=O`: the inhibition in experiment [1] worked out at 90%; in experiment [2] it was 72%; in experiment [3] it was 40%.

Turning to `CC1Sc2ccc(Cl)cc2C(O)=C1C(=O)Nc1ccccn1` (stereo unspecified), the inhibition in experiment [1] came out at 30%; in experiment [2], 25%; in experiment [3] it was 14%.

`Cc1cnc(NC(=O)C2=C(O)N(C)S(=O)(=O)c3ccc(Cl)cc32)s1`: the inhibition worked out at 95% in experiment [1], 44% in experiment [2] and 23% in experiment [3].

For the molecule `CN1C(C(=O)Nc2ccc(Cl)cc2)=C(O)c2ccc3ccccc3c2S1(=O)=O`, the figures for the inhibition in experiment [1], in experiment [2] and in experiment [3] were 38%, 34% and 15%, respectively.

For the molecule `Cc1cnc(NC(=O)C2=C(O)c3ccc4ccccc4c3S(=O)(=O)N2C)s1`, the inhibition was determined as 100% in experiment [1], 100% in experiment [2] and 80% in experiment [3].

As to `O=C(Nc1cccc(Cl)c1)C1=C(O)c2cc(Cl)ccc2[S+]([O-])C1` (stereo unspecified), the inhibition in experiment [1] was 76%; in experiment [2], 17%; in experiment [3] it was 0%.

On to `Cc1ccc2c(c1)S(=O)(=O)N(C)C(C(=O)Nc1ccccc1)=C2O`, for which the values for the inhibition in experiment [1], in experiment [2] and in experiment [3] were 28%, 28% and 2%, respectively.

For `O=C(Nc1ccccn1)C1=C(O)c2ccccc2SC1`, the inhibition in experiment [1] was 83%; in experiment [2], 34%; in experiment [3], -1%.

With `Cc1cnc(NC(=O)C2=C(O)N(C)S(=O)(=O)c3ccccc32)s1`, the inhibition in experiment [1] came out at 66%; in experiment [2], 18%; in experiment [3] it was 3%.

Turning to `O=C(Nc1cccc(Cl)c1)C1=C(O)c2cc(Cl)ccc2SC1`, the inhibition in experiment [1] is 54%; in experiment [2], 26%; in experiment [3], 31%.

Consider `CN1C(O)=C(C(=O)Nc2ccc(Cl)cc2)c2cc3ccccc3cc2S1(=O)=O`, for which the inhibition in experiment [1] was 100%; in experiment [2] it was 100%; in experiment [3], 57%.

Turning to `Cc1cnc(NC(=O)C2=C(O)c3cc(F)ccc3S(=O)(=O)N2C)s1`, the inhibition came to 56% in experiment [1], 21% in experiment [2] and 2% in experiment [3].

Regarding `CN1C(C(=O)Nc2ccc(Cl)cc2)=C(O)c2cc(Cl)ccc2S1(=O)=O`, the inhibition in experiment [1] was 18%; in experiment [2], 23%; in experiment [3], 6%.

For `CCN1C(O)=C(C(=O)Nc2ccc(Cl)cc2Cl)c2cc(Cl)ccc2S1(=O)=O`, the results for the inhibition in experiment [1], in experiment [2] and in experiment [3] were 99%, 85% and 36%, respectively.

For the molecule `Cc1cnc(NC(=O)C2=C(O)c3c(c4ccccc4n3C)S(=O)(=O)N2C)s1`, the figures for the inhibition in experiment [1], in experiment [2] and in experiment [3] were 97%, 32% and 1%, respectively.

For the molecule `COc1ccc2c(c1)S(=O)(=O)N(C)C(C(=O)Nc1ncc(C)s1)=C2O`, the inhibition was 50% in experiment [1], 16% in experiment [2] and 6% in experiment [3].

In the case of `CN1C(O)=C(C(=O)Nc2ccc(Br)cc2)c2ccc(Cl)cc2S1(=O)=O`, the inhibition worked out at 100% in experiment [1], 89% in experiment [2] and 27% in experiment [3].

As for `CN1C(O)=C(C(=O)Nc2nccs2)c2ccc(Cl)cc2S1(=O)=O`, the inhibition in experiment [1] was 99%; in experiment [2], 66%; in experiment [3] it was -8%.

As for `CN1C(C(=O)Nc2ccccn2)=C(O)c2ccc3ccccc3c2S1(=O)=O`, the inhibition amounted to 100% in experiment [1], 78% in experiment [2] and 29% in experiment [3].

Take `Cc1cc2c(s1)S(=O)(=O)N(C)C(C(=O)Nc1ccccc1F)=C2O`: the inhibition in experiment [1] was determined as 100%; in experiment [2], 96%; in experiment [3], 78%.

Regarding `O=C(Nc1cccc(Cl)c1)C1=C(O)c2ccccc2S(=O)(=O)C1`, the values for the inhibition in experiment [1], in experiment [2] and in experiment [3] were 84%, 41% and 6%, respectively.

In the case of `Cc1cnc(NC(=O)C2=C(O)c3cc(C)sc3S(=O)(=O)N2C)s1`, the inhibition amounted to 14% in experiment [1], 6% in experiment [2] and 9% in experiment [3].

Consider `Cc1cnc(NC(=O)C2=C(O)c3ccc(F)cc3S(=O)(=O)N2C)s1`, for which the inhibition in experiment [1] is 82%; in experiment [2] it was 36%; in experiment [3], -4%.

For `O=C(Nc1cccc(Cl)c1)C1=C(O)c2ccccc2SC1`, the inhibition was found to be 83% in experiment [1], 75% in experiment [2] and 19% in experiment [3].

`CCn1c2c(c3ccccc31)S(=O)(=O)N(C)C(C(=O)Nc1ccccc1)=C2O`: the inhibition in experiment [1] is 5%; in experiment [2] it was 0%; in experiment [3], -9%.

As for `Cn1c(C(=O)Nc2nccs2)c(O)c2ccccc2c1=O`, the figures for the inhibition in experiment [1], in experiment [2] and in experiment [3] were 37%, 11% and 2%, respectively.

For the molecule `Cc1cnc(NC(=O)C2=C(O)c3sc4cc(Cl)ccc4c3S(=O)(=O)N2C)s1`, the figures for the inhibition in experiment [1], in experiment [2] and in experiment [3] were 100%, 100% and 58%, respectively.

For `CN1C(O)=C(C(=O)Nc2ccc(Cl)cc2Cl)c2cc(F)ccc2S1(=O)=O`, the inhibition in experiment [1] was determined as 100%; in experiment [2], 94%; in experiment [3], 40%.

With `Cc1cnc(N/C(O)=C2\C(=O)N(Cc3ccccc3)C(=O)c3ccc(Cl)cc32)s1`, the inhibition in experiment [1] turned out to be 83%; in experiment [2] it was 35%; in experiment [3], 8%.

Turning to `Cc1cnc(NC(=O)C2=C(O)c3ccc(Cl)cc3S(=O)(=O)N2C)s1`, the inhibition was 85% in experiment [1], 36% in experiment [2] and -9% in experiment [3].

Consider `CN1C(O)=C(C(=O)Nc2nccs2)c2cc(Cl)ccc2S1(=O)=O`, for which the inhibition in experiment [1] amounted to 98%; in experiment [2], 76%; in experiment [3] it was 18%.

With `Cc1cnc(NC(=O)C2=C(O)c3cc(Cl)ccc3SC2)s1`, the inhibition in experiment [1] is 18%; in experiment [2] it was 21%; in experiment [3], 11%.

For the molecule `CN1C(O)=C(C(=O)Nc2ccccc2Cl)c2cc(F)ccc2S1(=O)=O`, the inhibition amounted to 100% in experiment [1], 96% in experiment [2] and 32% in experiment [3].

For `CN1C(C(=O)Nc2ccccc2)=C(O)c2cc(F)ccc2S1(=O)=O`, the inhibition worked out at 61% in experiment [1], 38% in experiment [2] and 9% in experiment [3].

In the case of `CN1C(O)=C(C(=O)Nc2nccs2)c2c(ccc3ccccc23)S1(=O)=O`, the inhibition in experiment [1] was determined as 93%; in experiment [2], 57%; in experiment [3] it was 24%.

As to `Cc1cc2c(s1)C(C(=O)Nc1ccccn1)=C(O)N(C)S2(=O)=O`, the values for the inhibition in experiment [1], in experiment [2] and in experiment [3] were 82%, 53% and 15%, respectively.

As for `Cc1ccc2c(c1)S(=O)(=O)N(C)C(C(=O)Nc1ccccn1)=C2O`, the inhibition stood at 45% in experiment [1], 29% in experiment [2] and 18% in experiment [3].

Regarding `CC1Sc2ccc(Cl)cc2C(O)=C1C(=O)Nc1cccc(Cl)c1` (stereo unspecified), the inhibition in experiment [1] stood at 12%; in experiment [2], 10%; in experiment [3], 15%.

Regarding `Cc1ccc2c(c1)C(O)=C(C(=O)Nc1ccccc1)N(C)S2(=O)=O`, the inhibition is -1% in experiment [1], -8% in experiment [2] and -1% in experiment [3].

Take `CN1C(O)=C(C(=O)Nc2ccccc2Cl)c2cc(Cl)c(Cl)cc2S1(=O)=O`: the inhibition in experiment [1] stood at 100%; in experiment [2], 97%; in experiment [3] it was 28%.

Regarding `CN1C(O)=C(C(=O)Nc2ccc(F)cc2F)c2cc(F)ccc2S1(=O)=O`, the inhibition is 97% in experiment [1], 73% in experiment [2] and 22% in experiment [3].

For the molecule `CN1C(C(=O)Nc2nccs2)=C(O)c2c(c3ccccc3n2C)S1(=O)=O`, the inhibition in experiment [1] is 97%; in experiment [2] it was 44%; in experiment [3], -2%.

On to `Cc1cnc(NC(=O)C2=C(O)c3cc(Cl)ccc3S(=O)(=O)N2C)s1`, for which the inhibition turned out to be 62% in experiment [1], 26% in experiment [2] and 11% in experiment [3].

As for `CN1C(C(=O)Nc2nc3ccccc3s2)=C(O)c2ccccc2S1(=O)=O`, the inhibition in experiment [1] was 95%; in experiment [2], 49%; in experiment [3], 13%.

In the case of `CN1C(C(=O)Nc2ccccn2)=C(O)c2sc3cc(Cl)ccc3c2S1(=O)=O`, the inhibition in experiment [1] came to 93%; in experiment [2], 100%; in experiment [3] it was 69%.

As for `Cc1ccc2c(c1)C(O)=C(C(=O)Nc1ncc(C)s1)N(C)S2(=O)=O`, the inhibition stood at 24% in experiment [1], 14% in experiment [2] and 0% in experiment [3].

Turning to `CCCc1csc(NC(=O)C2=C(O)c3ccccc3S(=O)(=O)N2C)n1`, the inhibition in experiment [1] is 44%; in experiment [2] it was 1%; in experiment [3] it was -3%.

As for `Cc1ccc2c(c1)/C(=C(\O)Nc1ccccn1)C(=O)N(C)C2=O`, the values for the inhibition in experiment [1], in experiment [2] and in experiment [3] were 73%, 62% and 22%, respectively.

Turning to `CN1C(C(=O)Nc2ccccn2)=C(O)c2ccccc2S1(=O)=O`, the inhibition was 35% in experiment [1], 10% in experiment [2] and -7% in experiment [3].

As to `CCc1cnc(NC(=O)C2=C(O)c3ccccc3S(=O)(=O)N2C)s1`, the inhibition in experiment [1] is 30%; in experiment [2] it was 23%; in experiment [3], -4%.

For `Cc1ccc2c(c1)S(=O)(=O)N(C)C(C(=O)Nc1ncc(C)s1)=C2O`, the inhibition in experiment [1] came to 69%; in experiment [2] it was 31%; in experiment [3], 8%.

For the origin of these results see ChEMBL document CHEMBL1129978, “Effect of structural modification of enol-carboxamide-type nonsteroidal antiinflammatory drugs on COX-2/COX-1 selectivity” (J Med Chem, 1997).
